# NPY-Y2 antag: NPY-Y2 (human) receptor antagonism | NPY-Y2 expressing cells, antagonist mode | inhibition, % at 2.7 µM | hit rate 0.99% among 140,000 | AID 793; in the data active means inhibition above about 17%;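 further: 0% = vehicle with agonist challenge and 100% = reference antagonist with challenge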
# NPY1 pot ag: potentiates or activates human NPY-Y1 receptor; NPY-Y1 expressing cells, potentiator/agonist activation; activation, % at 3.6 µM; P25929; hit rate 0.37% among 220,000; in the data active means activation above about 33%, passing the limit was not always enough;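 further: cells stimulated with NPY at EC10 then isoproterenol at EC100; 0% = low agonist plus stimulus and 100% = saturating agonist plus stimulus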
# Target sequence (P25929 whole entry, looked up): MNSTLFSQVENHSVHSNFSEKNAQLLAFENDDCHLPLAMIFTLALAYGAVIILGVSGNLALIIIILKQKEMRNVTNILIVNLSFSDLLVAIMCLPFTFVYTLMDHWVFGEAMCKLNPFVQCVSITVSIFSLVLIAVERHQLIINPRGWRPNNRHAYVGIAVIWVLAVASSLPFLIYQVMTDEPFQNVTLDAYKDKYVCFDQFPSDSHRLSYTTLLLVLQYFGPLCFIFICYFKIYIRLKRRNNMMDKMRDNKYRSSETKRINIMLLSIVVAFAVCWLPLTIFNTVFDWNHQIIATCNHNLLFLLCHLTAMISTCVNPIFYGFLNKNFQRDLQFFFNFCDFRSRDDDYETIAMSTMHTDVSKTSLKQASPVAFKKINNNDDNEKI
# RAM inhibit: yeast RAM network inhibition. inhibition, % at 50 µM. hit rate 1.8% among 190,000. S. cerevisiae dse1pr::URA3 reporter, 5-FOA growth OD615, 2 d; analog-sensitive cbk1-as2 kinase mutant strain;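 active means inhibition above a set limit, 3 SD over mean compound inhibition, cut at about 8.4% in these data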;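 further: 0% = DMSO-only wells with no growth and 100% = 10 µM 1-NA-PP1 full growth; inhibition rescues growth on 5-FOA so higher OD means more RAM inhibition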
# NPY-Y1 antag: antagonists of human neuropeptide Y receptor Y1. P25929. HEK293-CNG Y1 cells, membrane potential fluorescence; NPY at EC95, then isoproterenol. inhibition, % at 3.6 µM. hit rate 1% among 200,000. AID 1040;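 active means inhibition above the campaign mean inhibition of all tested compounds plus 3 SD, cut at about 20% in these data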;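 further: 0% = DMSO wells given NPY plus isoproterenol and 100% = isoproterenol alone without NPY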
#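 Material: HEK293 cells with Y1 receptor plus CNG channel; times: compound incubation 1 h at room temperature, readout 45 min post-stimulation; signal: fluorescence, membrane potential probe; read-out basis: fluorescence ratio normalized to % inhibition between controls; benchmarks: full-block control isoproterenol-only wells, zero-block control NPY plus isoproterenol wells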
# NPY2 pot ag: potentiators or agonists of human neuropeptide Y receptor Y2; P49146; cells expressing NPY-Y2, potentiator/agonist read-out; activation, % at 3.6 µM; hit rate 0.45% among 220,000; AID 1359; in the data active means activation above about 27%;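 further: cells stimulated with NPY near EC25 plus isoproterenol at EC100; 0% = vehicle plus submaximal agonist and 100% = vehicle plus saturating agonist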
# WT yeast gro inh: growth inhibition of WT yeast, mitochondrial fusion screen. mitochondrial fusion phenotypic screen, WT strain. inhibition, % at 10 µM. hit rate 2.1% among 190,000. AID 1362; in the data active means inhibition above about 58%; tested in S. cerevisiae
# RAM 5-FOA: RAM network inhibitors in efflux-deficient yeast. shares compounds with RAM inhibit. S. cerevisiae efflux-deficient reporter strain, 5-FOA growth OD615, 2 days. max inhibition, %. 1,200 tested, under 10 active. AID 1305; call rule not given here;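 further: plate controls were vehicle for no effect and reference inhibitor for full effect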
# An asterisk follows results filed as active; . = no result given. This is a sample that favours compounds with a hit; in the whole collection about 4.9% have one here.
SMILES,NPY-Y2 antag,NPY1 pot ag,RAM inhibit,NPY-Y1 antag,NPY2 pot ag,WT yeast gro inh,RAM 5-FOA
Brc1ccc(CSc2nnc(Cc3c[nH]c4ccccc34)o2)cc1,15,-29,13*,10,-14,68*,2
C=CCSc1nc(-c2ccc(OC)cc2)c(C#N)c(=O)n1CC=C,.,-40,12*,19,-31,18,2
CCCCCCOC(=O)C(C#N)c1nc2ccccc2nc1N1CCCCC1 (configuration not stated),-1,2,24*,-1,12,35,9
Fc1ccc2[nH]c3c(c2c1)CN(C(=S)NCc1ccccc1)CC3,.,4,.,.,21,.,.
CCc1ccccc1NC(=S)NC1CC2CCCC(C1)N2Cc1cccs1 (configuration not stated),6,-10,0,1,-9,14,.
Cc1cc(C(=O)Nn2c(C)nc3ccccc3c2=O)ccc1[N+](=O)[O-],.,3,1,4,8,12,.
COc1ccc(C(Cl)=C(c2ccc(OC)cc2)c2ccc(OC)cc2)cc1,6,7,13*,0,1,50,6
Oc1ccc(N=Cc2cc(Br)c(N3CCOCC3)o2)cc1,1,18,1,3,-2,-7,.
Cc1ccc(NC(=O)Nc2ccccc2)cc1[N+](=O)[O-],-2,21,2,-1,15,-6,.
O=C(COc1ccc2c(c1)C(=O)CC1(CCCCC1)O2)NCc1ccccn1,-2,-5,0,8,4,7,.
CCCCN(C)S(=O)(=O)c1ccc(C(=O)N(CCN(C)C)c2nc3ccc(C)cc3s2)cc1,.,-12,-2,0,-7,3,.
CCN(CC)S(=O)(=O)c1cccc(-c2nnc(SCCCC(=O)c3ccc(F)cc3)o2)c1,9,-17,13*,8,-3,-14,3
CCOCCOC(=O)C(C)Oc1ccc(Oc2nc(Cl)ccc2Cl)cc1 (configuration not stated),.,-6,13*,4,-14,-4,2
COC(=O)C(Sc1nc(C)cc(C)c1C#N)c1ccccc1 (configuration not stated),1,-16,12*,7,-11,25,1
O=S(=O)(/N=C(\c1ccc(Cl)cc1)N1CCOCC1)c1ccccc1,-1,-12,0,3,-2,-14,.
CCCCOc1nc2ccccc2nc1C(C#N)C(=O)NC1CCCCC1 (configuration not stated),4,11,12*,-5,-2,15,9
CCNc1ccc(N=Nc2c(C)n(C)n(-c3ccccc3)c2=O)cc1,.,6,8,3,0,-5,.
CCSc1ccc(C(=O)NCC(=O)O)cc1,.,9,.,.,3,.,.
O=C(COC(=O)CCCNC(=O)c1ccc(Cl)cc1)Nc1cc(Cl)c(Cl)cc1Cl,1,8,42*,-5,9,-3,2
COc1ccc(-n2nc(C(=O)Nc3ccc(OC)c(OC)c3)c3c4ccccc4n(C)c3c2=O)cc1,6,9,13*,5,-5,-7,5
COc1ccc2cnnc(SCC(=O)Nc3ccccc3)c2c1OC,3,-19,2,-7,-1,2,.
O=C(Nc1ccc(-c2nc3ccccc3s2)cc1)c1cc(-n2cnnc2)ccc1Cl,0,-7,16*,-1,8,-10,5
Cc1cc(OCC(=O)N(C)c2ccccc2)cc2c1C(=O)CC(C)(C)O2,.,9,.,.,9,.,.
COc1nc(-c2ccccc2)ccc1-c1noc(COc2ccccc2)n1,10,-32,13*,9,-13,20,4
COc1ccc(OC)c(-c2cc(-c3cccnc3)nc(N)c2C#N)c1,.,16,.,.,-9,.,.
SMILES,NPY-Y2 antag,NPY1 pot ag,RAM inhibit,NPY-Y1 antag,NPY2 pot ag,WT yeast gro inh,RAM 5-FOA
O=C(Nn1c(C2CCCCC2)nc2ccccc2c1=O)c1cc(Cl)ccc1[N+](=O)[O-],8,-5,5,-3,18,-9,.
Cc1ccc(OCCNC(=O)/C=C/c2ccccc2)cc1C,13,-44,3,10,-14,15,.
COCC(C)NCc1cccc(OC)c1OC (configuration not stated),-2,-6,2,7,6,0,.
C/C(=N\Nc1ccc([N+](=O)[O-])cc1)c1ccc(C#N)cc1,.,20,.,.,14,.,.
CCNc1cc(N2CCOCC2)nc(SC)n1,.,4,0,-1,-9,5,.
O=C(CCCOc1ccc(Cl)cc1Cl)N/N=C/c1ccccc1O,7,-16,1,16,-6,31,.
CCC(C)COC(=O)C(C#N)c1nc2ccccc2nc1N1CCCCC1 (configuration not stated),0,-2,18*,8,-1,49,4
COc1ccc(-c2ccc(CCC(=O)O)n2-c2ccccc2O)cc1,.,-4,.,.,-9,.,.
S=C(c1ccc(-c2ccccc2Cl)o1)N1CCOCC1,1,18,12*,-1,5,7,2
Cc1ccccc1OCCNc1cc(N2CCCCC2)ccc1[N+](=O)[O-],6,-20,14*,15,-8,15,5
Cc1ccc(/C=C/C(=O)OCC(=O)Nc2ccccc2Sc2ccccc2)cc1,11,7,19*,4,3,47,6
CCOC(=O)C1CCCN(S(=O)(=O)c2ccccc2)C1 (configuration not stated),5,3,2,2,-31,17,.
CCN(CC(O)CON=C1c2ccccc2-c2ccccc21)S(=O)(=O)c1ccc(C)cc1 (configuration not stated),5,-10,15*,5,-10,22,8
O=C(CNC(=S)N(CCCN1CCOCC1)Cc1cccs1)NC1CCCCCCC1,1,-2,2,9,11,-11,.
CCc1ccc(C2CC(=O)NC(SCC(=O)OC(C)C)=C2C#N)cc1 (configuration not stated),6,-10,4,-6,5,15,.
O=C1c2cccc3c(N4CCCCC4)ccc(c23)C(=O)N1c1ccccc1O,.,-14,4,1,-13,-15,.
COCCN(C(=O)Cn1nnc2ccccc21)C(C(=O)NC1CCCC1)c1ccc(OC)cc1OC (configuration not stated),7,-6,3,12,-9,14,.
COc1cccc(N/C(SCc2ccccc2Cl)=C(/C#N)C(=O)NCc2cccs2)c1,4,-14,16*,10,5,15,3
COc1cccc(OCCNc2cc(N3CCOCC3)ccc2[N+](=O)[O-])c1,1,-43,12*,4,0,16,1
Cc1ccc(C)c(NC(=O)c2sc(Cl)nc2-c2ccccc2)c1,2,4,15*,8,-20,20,1
